Test results taken from paper PMC7709506 (ESMO Open, 2020).

Assay: Safety and tolerability
Type: in vivo, human
In short: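 Open-label multicentre phase I/IIa trial in adults with advanced or metastatic solid tumours. Part 1 used 3+3 oral capsule escalation at 50–800 mg/day to define DLT and MTD. Part 2 gave tablets. Treatment continued until progression, intolerable AE or study end, with dose decisions by a safety monitoring board. AEs of special interest were monitored. The safety population was all dosed patients, summarised by dose level.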

[1] = 30 patients treated with 400 mg/day

With Cn1cc(-c2ccc3c(c2)ncn3-c2cc(NS(=O)(=O)C3CC3)cc(-c3ccc(F)cc3F)c2)cn1 [ODM-203] the Hyperbilirubinaemia [1] was 36.7%, the increased blood bilirubin [1] was 50.0% and the Alopecia (Grade 3–5, all doses (n=84)) was 1 (1.2) n (%). For the same compound, the Arthralgia (Grade 3–5, all doses (n=84)) was 2 (2.4) n (%), the Asthenia (Grade 3–5, all doses (n=84)) was 2 (2.4) n (%) and the Blood bilirubin increased (Grade 3–5, all doses (n=84)) was 20 (23.8) n (%). For the same compound, the Conjugated bilirubin increased (Grade 3–5, all doses (n=84)) was 0 n (%), the Decreased appetite (Grade 3–5, all doses (n=84)) was 0 n (%) and the Diarrhoea (Grade 3–5, all doses (n=84)) was 5 (6.0) n (%). The Dry mouth (Grade 3–5, all doses (n=84)) was 0 n (%), the Dry skin (Grade 3–5, all doses (n=84)) was 0 n (%) and the Dysgeusia (Grade 3–5, all doses (n=84)) was 0 n (%). The Epistaxis (Grade 3–5, all doses (n=84)) was 0 n (%), the Fatigue (Grade 3–5, all doses (n=84)) was 5 (6.0) n (%) and the Hyperbilirubinaemia (Grade 3–5, all doses (n=84)) was 16 (19.0) n (%). The Hyperphosphataemia (Grade 3–5, all doses (n=84)) was 0 n (%), the Hypertension (Grade 3–5, all doses (n=84)) was 3 (3.6) n (%) and the Jaundice (Grade 3–5, all doses (n=84)) was 2 (2.4) n (%). For the same compound, the Mucosal inflammation (Grade 3–5, all doses (n=84)) was 0 n (%), the Myalgia (Grade 3–5, all doses (n=84)) was 2 (2.4) n (%) and the Nasal dryness (Grade 3–5, all doses (n=84)) was 0 n (%). The Nausea (Grade 3–5, all doses (n=84)) was 0 n (%), the Onycholysis (Grade 3–5, all doses (n=84)) was 1 (1.2) n (%) and the Palmar-plantar eryrthodysaestesia (Grade 3–5, all doses (n=84)) was 4 (4.8) n (%). For the same compound, the Stomatitis (Grade 3–5, all doses (n=84)) was 3 (3.6) n (%), the Vomiting (Grade 3–5, all doses (n=84)) was 0 n (%) and the Weight decreased (Grade 3–5, all doses (n=84)) was 1 (1.2) n (%). The “dose reduction due to arthralgia” value (N=84) was 2 patients, the “dose reduction due to increased blood bilirubin” value (N=84) was 2 patients and the “dose reduction due to palmar-plantar erythrodysesthesia syndrome” value (N=84) was 3 patients. For the same compound, the “treatment interruption due to hyperbilirubinaemia” value (N=84) was 8 patients, the “treatment interruption due to increase in blood bilirubin” value (N=84) was 16 patients and the “AE leading to death” value (Total (N=84)) was 7 (8.3) n (%). For the same compound, the “AE leading to discontinuation” value (Total (N=84)) was 30 (35.7) n (%), the “AE leading to dose reduction” value (Total (N=84)) was 9 (10.7) n (%) and the “AE leading to treatment interruption” value (Total (N=84)) was 61 (72.6) n (%). For the same compound, the Alopecia (Total (N=84)) was 26 (31.0) n (%), the “Any AE” value (Total (N=84)) was 84 (100) n (%) and the Arthralgia (Total (N=84)) was 28 (33.3) n (%). For the same compound, the Asthenia (Total (N=84)) was 25 (29.8) n (%), the Blood bilirubin increased (Total (N=84)) was 36 (42.9) n (%) and the Conjugated bilirubin increased (Total (N=84)) was 11 (13.1) n (%). For the same compound, the Decreased appetite (Total (N=84)) was 25 (29.8) n (%), the Diarrhoea (Total (N=84)) was 42 (50.0) n (%) and the Dry mouth (Total (N=84)) was 29 (34.5) n (%). For the same compound, the Dry skin (Total (N=84)) was 10 (11.9) n (%), the Dysgeusia (Total (N=84)) was 20 (23.8) n (%) and the Epistaxis (Total (N=84)) was 28 (33.3) n (%). The Fatigue (Total (N=84)) was 23 (27.4) n (%), the Hyperbilirubinaemia (Total (N=84)) was 28 (33.3) n (%) and the Hyperphosphataemia (Total (N=84)) was 20 (23.8) n (%). For the same compound, the Hypertension (Total (N=84)) was 14 (16.7) n (%), the Jaundice (Total (N=84)) was 27 (32.1) n (%) and the Mucosal inflammation (Total (N=84)) was 10 (11.9) n (%). For the same compound, the Myalgia (Total (N=84)) was 11 (13.1) n (%), the Nasal dryness (Total (N=84)) was 13 (15.5) n (%) and the Nausea (Total (N=84)) was 11 (13.1) n (%). The Onycholysis (Total (N=84)) was 11 (13.1) n (%), the Palmar-plantar eryrthodysaestesia (Total (N=84)) was 30 (35.7) n (%) and the “Related AE” value (Total (N=84)) was 82 (97.6) n (%). For the same compound, the “Related SAEs” value (Total (N=84)) was 14 (16.7) n (%), the Stomatitis (Total (N=84)) was 34 (40.5) n (%) and the Vomiting (Total (N=84)) was 9 (10.7) n (%). For the same compound, the Weight decreased (Total (N=84)) was 19 (22.6) n (%), the “patients with at least one AE during treatment” value (all doses, N=84) was 84 patients and the “AE leading to death” value (capsule 100 mg (n=1)) was 0 n (%). The “AE leading to discontinuation” value (capsule 100 mg (n=1)) was 0 n (%), the “AE leading to dose reduction” value (capsule 100 mg (n=1)) was 0 n (%) and the “AE leading to treatment interruption” value (capsule 100 mg (n=1)) was 1 (100) n (%). The Alopecia (capsule 100 mg (n=1)) was 0 n (%), the “Any AE” value (capsule 100 mg (n=1)) was 1 (100) n (%) and the Arthralgia (capsule 100 mg (n=1)) was 0 n (%). For the same compound, the Asthenia (capsule 100 mg (n=1)) was 0 n (%), the Blood bilirubin increased (capsule 100 mg (n=1)) was 0 n (%) and the Conjugated bilirubin increased (capsule 100 mg (n=1)) was 0 n (%). For the same compound, the Decreased appetite (capsule 100 mg (n=1)) was 0 n (%), the Diarrhoea (capsule 100 mg (n=1)) was 0 n (%) and the Dry mouth (capsule 100 mg (n=1)) was 0 n (%). The Dry skin (capsule 100 mg (n=1)) was 0 n (%), the Dysgeusia (capsule 100 mg (n=1)) was 0 n (%) and the Epistaxis (capsule 100 mg (n=1)) was 0 n (%). The Fatigue (capsule 100 mg (n=1)) was 0 n (%), the Hyperbilirubinaemia (capsule 100 mg (n=1)) was 0 n (%) and the Hyperphosphataemia (capsule 100 mg (n=1)) was 0 n (%). The Hypertension (capsule 100 mg (n=1)) was 0 n (%), the Jaundice (capsule 100 mg (n=1)) was 0 n (%) and the Mucosal inflammation (capsule 100 mg (n=1)) was 0 n (%). The Myalgia (capsule 100 mg (n=1)) was 0 n (%), the Nasal dryness (capsule 100 mg (n=1)) was 0 n (%) and the Nausea (capsule 100 mg (n=1)) was 0 n (%). For the same compound, the Onycholysis (capsule 100 mg (n=1)) was 0 n (%), the Palmar-plantar eryrthodysaestesia (capsule 100 mg (n=1)) was 0 n (%) and the “Related AE” value (capsule 100 mg (n=1)) was 1 (100) n (%). For the same compound, the “Related SAEs” value (capsule 100 mg (n=1)) was 0 n (%), the Stomatitis (capsule 100 mg (n=1)) was 0 n (%) and the Vomiting (capsule 100 mg (n=1)) was 0 n (%). For the same compound, the Weight decreased (capsule 100 mg (n=1)) was 0 n (%), the “AE leading to death” value (capsule 200 mg (n=3)) was 0 n (%) and the “AE leading to discontinuation” value (capsule 200 mg (n=3)) was 0 n (%). The “AE leading to dose reduction” value (capsule 200 mg (n=3)) was 0 n (%), the “AE leading to treatment interruption” value (capsule 200 mg (n=3)) was 0 n (%) and the Alopecia (capsule 200 mg (n=3)) was 0 n (%). The “Any AE” value (capsule 200 mg (n=3)) was 3 (100) n (%), the Arthralgia (capsule 200 mg (n=3)) was 0 n (%) and the Asthenia (capsule 200 mg (n=3)) was 1 (33.3) n (%). The Blood bilirubin increased (capsule 200 mg (n=3)) was 0 n (%), the Conjugated bilirubin increased (capsule 200 mg (n=3)) was 0 n (%) and the Decreased appetite (capsule 200 mg (n=3)) was 0 n (%). The Diarrhoea (capsule 200 mg (n=3)) was 0 n (%), the Dry mouth (capsule 200 mg (n=3)) was 0 n (%) and the Dry skin (capsule 200 mg (n=3)) was 0 n (%). For the same compound, the Dysgeusia (capsule 200 mg (n=3)) was 0 n (%), the Epistaxis (capsule 200 mg (n=3)) was 1 (33.3) n (%) and the Fatigue (capsule 200 mg (n=3)) was 0 n (%). The Hyperbilirubinaemia (capsule 200 mg (n=3)) was 0 n (%), the Hyperphosphataemia (capsule 200 mg (n=3)) was 0 n (%) and the Hypertension (capsule 200 mg (n=3)) was 0 n (%). For the same compound, the Jaundice (capsule 200 mg (n=3)) was 0 n (%), the Mucosal inflammation (capsule 200 mg (n=3)) was 0 n (%) and the Myalgia (capsule 200 mg (n=3)) was 0 n (%). For the same compound, the Nasal dryness (capsule 200 mg (n=3)) was 0 n (%), the Nausea (capsule 200 mg (n=3)) was 0 n (%) and the Onycholysis (capsule 200 mg (n=3)) was 0 n (%). For the same compound, the Palmar-plantar eryrthodysaestesia (capsule 200 mg (n=3)) was 0 n (%), the “Related AE” value (capsule 200 mg (n=3)) was 2 (66.7) n (%) and the “Related SAEs” value (capsule 200 mg (n=3)) was 0 n (%). The Stomatitis (capsule 200 mg (n=3)) was 0 n (%), the Vomiting (capsule 200 mg (n=3)) was 0 n (%) and the Weight decreased (capsule 200 mg (n=3)) was 0 n (%). For the same compound, the “AE leading to death” value (capsule 400 mg (n=7)) was 0 n (%), the “AE leading to discontinuation” value (capsule 400 mg (n=7)) was 1 (14.3) n (%) and the “AE leading to dose reduction” value (capsule 400 mg (n=7)) was 1 (14.3) n (%). The “AE leading to treatment interruption” value (capsule 400 mg (n=7)) was 4 (57.1) n (%), the Alopecia (capsule 400 mg (n=7)) was 1 (14.3) n (%) and the “Any AE” value (capsule 400 mg (n=7)) was 7 (100) n (%). For the same compound, the Arthralgia (capsule 400 mg (n=7)) was 1 (14.3) n (%), the Asthenia (capsule 400 mg (n=7)) was 1 (14.3) n (%) and the Blood bilirubin increased (capsule 400 mg (n=7)) was 3 (42.9) n (%). The Conjugated bilirubin increased (capsule 400 mg (n=7)) was 0 n (%), the Decreased appetite (capsule 400 mg (n=7)) was 1 (14.3) n (%) and the Diarrhoea (capsule 400 mg (n=7)) was 1 (14.3) n (%). For the same compound, the Dry mouth (capsule 400 mg (n=7)) was 1 (14.3) n (%), the Dry skin (capsule 400 mg (n=7)) was 0 n (%) and the Dysgeusia (capsule 400 mg (n=7)) was 2 (28.6) n (%). For the same compound, the Epistaxis (capsule 400 mg (n=7)) was 1 (14.3) n (%), the Fatigue (capsule 400 mg (n=7)) was 1 (14.3) n (%) and the Hyperbilirubinaemia (capsule 400 mg (n=7)) was 2 (28.6) n (%). The Hyperphosphataemia (capsule 400 mg (n=7)) was 2 (28.6) n (%), the Hypertension (capsule 400 mg (n=7)) was 0 n (%) and the Jaundice (capsule 400 mg (n=7)) was 3 (42.9) n (%). For the same compound, the Mucosal inflammation (capsule 400 mg (n=7)) was 1 (14.3) n (%), the Myalgia (capsule 400 mg (n=7)) was 1 (14.3) n (%) and the Nasal dryness (capsule 400 mg (n=7)) was 1 (14.3) n (%). The Nausea (capsule 400 mg (n=7)) was 0 n (%), the Onycholysis (capsule 400 mg (n=7)) was 0 n (%) and the Palmar-plantar eryrthodysaestesia (capsule 400 mg (n=7)) was 2 (28.6) n (%). For the same compound, the “Related AE” value (capsule 400 mg (n=7)) was 7 (100) n (%), the “Related SAEs” value (capsule 400 mg (n=7)) was 0 n (%) and the Stomatitis (capsule 400 mg (n=7)) was 1 (14.3) n (%). For the same compound, the Vomiting (capsule 400 mg (n=7)) was 1 (14.3) n (%), the Weight decreased (capsule 400 mg (n=7)) was 1 (14.3) n (%) and the “AE leading to death” value (capsule 600 mg (n=30)) was 2 (6.7) n (%). The “AE leading to discontinuation” value (capsule 600 mg (n=30)) was 17 (56.7) n (%), the “AE leading to dose reduction” value (capsule 600 mg (n=30)) was 1 (3.3) n (%) and the “AE leading to treatment interruption” value (capsule 600 mg (n=30)) was 22 (73.3) n (%). For the same compound, the Alopecia (capsule 600 mg (n=30)) was 8 (26.7) n (%), the “Any AE” value (capsule 600 mg (n=30)) was 30 (100) n (%) and the Arthralgia (capsule 600 mg (n=30)) was 11 (36.7) n (%). For the same compound, the Asthenia (capsule 600 mg (n=30)) was 8 (26.7) n (%), the Blood bilirubin increased (capsule 600 mg (n=30)) was 13 (43.3) n (%) and the Conjugated bilirubin increased (capsule 600 mg (n=30)) was 3 (10.0) n (%).
